# Most compounds without a hit are left out; they make up all but 2.9% or so of the library.
# Runt-SMMHC FRET: Runt domain-CBFb-SMMHC interaction inhibition | Q01196+Q13951 | inhibition, % at 20 µM | Cerulean-Runt/Venus-CBFb-SMMHC FRET ratio 530/480, 1 h | 220,000 tested, 0.74% active;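 active = mean inhibition across duplicate retests at 20 µM reaching about 50%, limit read from the data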;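 also: 0% = DMSO wells and 100% = wells with excess untagged CBFb-SMMHC; inhibitors lower the FRET ratio by blocking Runt binding to CBFb-SMMHC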
# AI-2 QS modul: modulators of Vibrio harveyi AI-2 quorum sensing system. Vibrio harveyi JMH597 AI-2 luminescence/OD600 ratio, 9 h; active compounds read low; strain lacks LuxN and CqsS sensors; 0 = neutral-control median. activity change, % at 7.5 µM. 300,000 tested, 0.4% active. AID 2094; in the data active = activity change below about -75%, passing the limit was not always enough; inconclusive = no clear call, values can overlap the other calls;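 also: luminescence divided by OD600 gain over 9 h not by final OD600 alone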
# proKLK7 act: activates the human kallikrein-7 zymogen; P49862; purified proKLK7, EDANS-DABCYL substrate fluorescence; 100% is mature enzyme control, 0% vehicle; 370,000 tested, 0.9% active; activation, % at 7 µM;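 active = activation above the mean of all tested compounds plus 3 SD, computed per campaign excluding outliers beyond control limits, cut at about 13% in these data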
# Target sequence (P49862 whole entry, looked up): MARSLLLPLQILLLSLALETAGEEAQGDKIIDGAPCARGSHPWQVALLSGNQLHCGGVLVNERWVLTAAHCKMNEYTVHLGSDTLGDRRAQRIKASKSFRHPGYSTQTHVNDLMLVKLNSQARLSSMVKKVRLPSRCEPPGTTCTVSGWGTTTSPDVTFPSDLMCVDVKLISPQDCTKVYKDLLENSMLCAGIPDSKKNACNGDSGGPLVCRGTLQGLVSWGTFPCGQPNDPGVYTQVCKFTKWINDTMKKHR
# RanGTP-Impb inh: disruptors of Ran-importin-beta complex formation – biochemical, FRET, CFP-Ran, YFP-importin-beta, homogeneous, primary screen; 300,000 tested, 1.1% active; cell-free CFP-Ran/YFP-importin-beta FRET ratio; inhibition, % (test concentration not listed);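 active = more than half of the replicate wells show a fall in the fluorescence ratio signal beyond about 16%, limit read from the data, passing the limit was not always enough; inconclusive = exactly half of the replicate wells pass the set limit; inactive = fewer than half of replicates pass the limit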;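 also: 0% = DMSO wells and 100% = Ran loaded with GDP instead of GTP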
# Runt-CBFb FRET: blocks binding of human RUNX1 Runt domain to CBFb | Cerulean-Runt/Venus-CBFb FRET ratio 530/480, 1 h | inhibition, % at 20 µM | 220,000 tested, 0.46% active;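 active = inhibition over about 50% at 20 µM in the single-dose screen, limit read from the data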;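 also: 0% = DMSO wells and 100% = excess unlabeled CBFb competitor control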
#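 Buffer or medium: Tris pH 7.5 buffer with BSA. Assay system: Cerulean-labeled Runt domain protein. Amount: each fluorescent fusion protein 100 nM. Read-out basis: loss of energy transfer signal. Incubation: 1 h compound exposure, room temperature. Probe or stimulus: Venus-CBFb binding partner, 100 nM. Detection: FRET, excitation 422 nm, emission at 530 and 480 nm.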
# Wee1 stabilizer: human Wee1 degradation inhibition, primary screen; 220,000 tested, 1.2% active; HeLa Luc-Wee1K328M stability, luciferase luminescence; 100% = proteasome inhibitor MG132 effect; reporter increase, % at 5 µM;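 active = activation above the mean of all tested compounds plus 3 SD, set per screening run, cut at about 8.8% in these data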;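 also: cells exposed to compound for 20 h before luminescence read; 0% = DMSO alone and 100% = MG132 at 30 µM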
# JMH597 growth rt: retest: blocks Vibrio harveyi JMH597 growth. shares compounds with AI-2 QS modul. OD600 absorbance, 9 h; lacks LuxN and CqsS sensors. growth inhibition, % at 7.5 µM. 750 tested, 1% active;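 active = every replicate shows growth inhibition above 50%; inconclusive = at least half, but not all, replicates pass that cutoff; inactive = fewer than half of replicates pass it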
# BB721 const-QS lum: retest counter-screen: luminescence loss in constitutive-on quorum sensing strain BB721; Vibrio harveyi BB721 luminescence, 9 h; shares compounds with AI-2 QS modul; inhibition, % at 7.5 µM; 750 tested, 95% active;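 active = inhibition above about 80% in every replicate, not just on average, limit read from the data; inconclusive = at least half of replicates past the limit, but not all; inactive = fewer than half of replicates past the limit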
# BB721 growth: retest Vibrio harveyi BB721 growth inhibition. shares compounds with AI-2 QS modul. OD600 absorbance, 9 h. growth inhibition, % at 7.5 µM. 750 tested, 3% active. AID 2728;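 active = every replicate shows growth inhibition above 50%; inconclusive = at least half but not all replicates above 50% inhibition; inactive = under half of replicates above 50% inhibition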
# JMH597 AI-2 mod: Vibrio harveyi AI-2 signaling luminescence modulation – JMH597 strain, confirmation. 750 tested, 97% active. Vibrio harveyi JMH597 AI-2 quorum sensing luminescence, 9 h; luxN and CqsS knockout, AI-2 only. inhibition, % at 7.5 µM. shares compounds with AI-2 QS modul;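 active = every replicate shows more than 75% inhibition of signal versus neutral control wells; inconclusive = half to three quarters of replicates exceed 75% inhibition; inactive = fewer than half of replicates exceed 75% inhibition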
# An asterisk follows results filed as active; ? = inconclusive; · = no result shown.
SMILES,Runt-SMMHC FRET,AI-2 QS modul,proKLK7 act,RanGTP-Impb inh,Runt-CBFb FRET,Wee1 stabilizer,JMH597 growth rt,BB721 const-QS lum,BB721 growth,JMH597 AI-2 mod
COC(=O)N/N=C/c1ccc(Oc2ccccc2)cc1,0.3,-85.3*,0.5,-1.1,-0.1,4.2,23.3,94.7*,35.7,95.5*
COc1ccc(CN=CC2=C(O)CC(C)(C)CC2=O)cc1,-0.8,-80.0*,-0.9,-4.3,-3.3,-1.9,22.8,87.6*,13.0,92.3*
c1ccc2c(CSc3nnc(-c4ccncc4)o3)cccc2c1,-3.4,-83.3*,-0.2,2.2,-3.4,2.2,5.0,94.3*,-7.9,95.6*
O=C(NCc1cccnc1)c1cc(C2CCCN(C(=O)c3ccccn3)C2)on1 (configuration not stated),·,·,0.5,·,·,·,·,·,·,·
COc1cccc(OCc2cc(C(=O)NCc3ccc4c(c3)OCO4)no2)c1,·,?,-0.1,2.4,·,·,56.3,91.5*,?,96.2*
NC(=O)c1ncn([C@@H]2O[C@H](C(=O)N[C@H](Cc3ccccc3)C(=O)O)[C@@H](O)[C@H]2O)n1,·,·,0.2,·,·,·,·,·,·,·
CC(=O)c1ccc(NC(=O)COC(=O)CCc2ccc(S(=O)(=O)N3CCOCC3)cc2)cc1,-0.3,20.6,0.3,-0.2,-1.4,3.2,·,·,·,·
O=[N+]([O-])c1ccc(C=NNc2ccccc2)cc1,·,·,0.0,·,·,·,·,·,·,·
CCCCC(=O)NC(=S)Nc1ccc(S(=O)(=O)N2CCCC2)cc1,0.7,-84.2*,0.0,1.9,-1.7,2.4,17.5,85.5*,5.1,92.4*
O=C(Nc1ccc(S(=O)(=O)N2CCCC2)cc1)C1CCCCC1,·,-82.8*,0.4,2.9,·,·,13.6,93.1*,18.6,95.5*
COc1ccc(CC(=O)O/N=C(\N)c2ccc(OC)cc2)cc1,-0.8,-94.0*,-0.3,-1.7,0.6,1.7,-12.6,96.6*,-62.0,97.9*
Cc1ccc(Oc2ccc(NC(=O)CSc3n[nH]c(N)n3)cc2)cc1,2.7,-94.3*,-0.4,-0.2,-0.8,1.4,-2.9,95.3*,-8.2,98.1*
Cc1cc(C(=O)NNC(=O)c2ccc(S(=O)(=O)N(C)C)cc2)c(C)o1,5.6,-84.4*,-0.2,-0.7,-1.8,9.5*,11.6,88.0*,12.1,93.2*
COCCCNC(=O)C[C@H]1C[C@@]2(C(=O)OC)C(=C[C@H](COCc3ccccc3)O[C@@H]2C)N(Cc2ccc3c(c2)OCO3)C1=O,·,·,0.1,·,·,·,·,·,·,·
O=C(NCc1ccc2c(c1)CCO2)Nc1ccccc1,-2.8,-82.6*,0.4,-1.1,-0.9,-0.2,-6.9,95.6*,-0.2,96.3*
Cc1ccc(CNC(=O)COC(=O)c2ccc(S(=O)(=O)N(C)C)cc2)cc1,-2.1,15.0,-0.7,0.6,-0.2,0.4,·,·,·,·
CCc1cc2c(=O)c(-c3nc4ccccc4n3C)coc2c(CN2CCOCC2)c1O,1.1,10.6,2.5,4.7,-0.5,1.9,·,·,·,·
CCN(CC)c1ccc2c(O)cc(=O)oc2c1,-5.1,7.3,1.0,5.1,-0.5,-1.0,·,·,·,·
Cc1nc2ccccc2cc1OCc1ccccc1,-5.1,-80.8*,0.8,3.0,-3.1,0.1,24.2,93.5*,?,96.3*
CCCCNC(=O)N1CCCC(C(=O)c2cc(C)c(OC)c(C)c2)C1 (configuration not stated),·,13.3,0.4,1.1,·,·,·,·,·,·
C[C@H]1C(C(=O)N(C)C2CCCCC2)=Cc2c(n(-c3ccc(F)cc3)c(=O)n2CCCOc2ccccc2)C=C1c1ccccc1,·,·,-81.4,·,·,·,·,·,·,·
CS(=O)(=O)N1CCC(C(=O)NCc2ccc(Cl)cc2)CC1,-0.6,9.0,0.0,0.4,-1.3,-0.4,·,·,·,·
Clc1ccc(OCCn2cnc(Cl)c2Cl)cc1,-1.8,-83.9*,-0.3,5.5,-0.5,-1.2,10.8,88.3*,-329.8,92.4*
COc1ccc(-c2nc3ccccc3s2)cc1O,0.7,10.9,-1.6,-22.1,1.6,-1.5,·,·,·,·
CCCCOCCCNC(=O)C[C@@H]1C(=O)N(Cc2ccc(OC)cc2)/C2=C/CCCCC[C@@]21C(=O)OCC,·,·,0.8,·,·,·,·,·,·,·
SMILES,Runt-SMMHC FRET,AI-2 QS modul,proKLK7 act,RanGTP-Impb inh,Runt-CBFb FRET,Wee1 stabilizer,JMH597 growth rt,BB721 const-QS lum,BB721 growth,JMH597 AI-2 mod
CCOC(=O)C1(C)CCN1C(=O)c1cncc(Br)c1 (configuration not stated),·,·,-0.1,·,·,·,·,·,·,·
COc1ccc(Oc2cn[nH]c2-c2ccc(O)cc2O)cc1,-2.0,-90.4*,0.1,2.4,1.3,1.1,?,96.5*,?,98.2*
CCc1cc2c(=O)c(-c3nc4ccccc4n3C)c(C)oc2c(CN2CCCCC2)c1O,-0.6,5.1,8.9,1.2,2.0,0.1,·,·,·,·
CC(=O)Nc1ccc2nc(NC(=O)COc3cccc(C)c3)sc2c1,6.3,-41.4,1.1,3.4,-2.2,-0.2,·,·,·,·
Nn1c(SCc2ccc([N+](=O)[O-])cc2)nc2ccccc2c1=O,·,-96.8*,-0.1,1.6,·,·,-7.9,96.7*,-0.7,97.5*
CCCCCc1nnc(NC(=O)Cn2cnc3ccccc3c2=O)s1,-1.3,-93.8*,0.3,0.0,-1.3,-2.9,-1.4,98.1*,-5.2,98.7*
[C-]#[N+][C@]12C(=O)[C@H](C=C(Cl)[C@@]1(C)C=C)C(C)(C)[C@H]1C(=O)N(C)c3cccc2c31,·,·,0.1,·,·,·,·,·,·,·
CC1(C)C(=O)Nc2ccccc2N1C(=O)COC(=O)CCSc1ccccc1,-4.1,-85.1*,0.4,2.3,-1.4,-0.6,6.8,91.7*,-28.9,95.1*
O=C(N/N=C/c1ccc([N+](=O)[O-])s1)c1ccccc1,-12.8,3.0,0.4,-0.2,0.3,-2.4,·,·,·,·
COc1cc(/C=N/Nc2ccc(C(F)(F)F)cn2)ccc1O,4.3,17.2,-1.1,-3.0,4.3,0.6,·,·,·,·
CN1CC(=O)N(CC(=O)Nc2ccc(Cl)c(C(F)(F)F)c2)C1=O,3.5,-95.6*,0.1,0.0,0.7,-0.6,19.5,99.1*,12.7,99.3*
Brc1cccc(CSc2nnc(-c3ccncc3)o2)c1,0.8,-85.5*,-0.1,·,-1.3,0.7,14.6,94.9*,6.2,95.8*
COc1ccc(-c2cc(C(F)F)n3ncc(C(=O)N4CCc5ccccc54)c3n2)cc1,1.0,16.1,0.2,1.8,-3.0,2.0,·,·,·,·
CC1(c2ccccc2)NC(=O)N(CC(=O)Nc2ccc([N+](=O)[O-])cc2)C1=O (configuration not stated),-3.5,-88.9*,-0.6,2.7,1.6,-2.3,15.1,96.5*,2.3,97.6*
Cc1ccc2sc(NC(=O)CN3C(=O)c4ccccc4C3=O)nc2c1C,3.0,-95.0*,0.1,-1.5,1.2,1.7,-28.5,94.7*,-43.6,96.7*
COC(=O)CSc1nnc(COc2cccc3ccccc23)o1,·,-83.3*,0.3,-1.0,·,·,-3.2,92.3*,-17.9,93.2*

# Screening data: PubChem, several laboratories
